pIC50: −log10 of the molar value.

The target in one data set is Retinoid isomerohydrolase (Bos taurus, UniProt Q28175). As to the kind of experiment: Inhibition of RPE65 in bovine retinal pigment epithelium microsomes assessed as decrease of 11-cis-retinol using trans-retinol measured after 1 hr by normal phase HPLC analysis. Also noted: species or system Retina, Microsome.
Chain of Retinoid isomerohydrolase (Q28175 whole entry): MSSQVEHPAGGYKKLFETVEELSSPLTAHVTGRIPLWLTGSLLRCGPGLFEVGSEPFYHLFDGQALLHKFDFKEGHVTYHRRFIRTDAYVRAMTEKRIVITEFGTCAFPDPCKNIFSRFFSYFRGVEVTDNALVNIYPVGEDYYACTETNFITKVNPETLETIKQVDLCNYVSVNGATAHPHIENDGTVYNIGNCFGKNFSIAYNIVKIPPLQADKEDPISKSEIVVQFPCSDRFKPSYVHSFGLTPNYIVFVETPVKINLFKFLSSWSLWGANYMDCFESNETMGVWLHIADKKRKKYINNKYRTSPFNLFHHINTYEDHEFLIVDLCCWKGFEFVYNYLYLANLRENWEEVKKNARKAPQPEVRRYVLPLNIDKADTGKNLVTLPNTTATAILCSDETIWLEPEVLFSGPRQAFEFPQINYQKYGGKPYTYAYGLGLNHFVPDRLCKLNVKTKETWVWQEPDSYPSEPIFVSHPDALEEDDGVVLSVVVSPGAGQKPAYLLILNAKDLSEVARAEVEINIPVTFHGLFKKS
Settings: not given; call rule not given here
The term pIC50 denotes the IC50 on a negative log10 scale, so that one unit is a factor of ten. As for `CCCC(CCC)COc1cc(F)cc(C(O)CCN)c1` (racemic; 25), the negative logarithm of the IC50 (pIC50) was 6.53.
Consider `CCCC(CCC)COc1ccc(F)c(C(O)CCN)c1` (racemic; 28), for which the pIC50 was 6.88.
Same read-out and setting: with `CCCC(CCC)COc1cccc(C(O)CCN)c1F` (racemic) the figure was 6.54; with `CCCC(CCC)COc1cc(F)cc(C(O)CCN)c1` (racemic; 26), 6.74; with `CCCC(CCC)COc1ccc(F)c(C(O)CCN)c1` (racemic; 27), 6.80.

Tested on in another data set: not listed separately
Put plainly: Drug distribution in wild type BL/6J mouse eyes measured at 380 nM, IP administered single dose per eye after 3 hrs by LC-MS/MS electrospray ionization fragmentation spectra method. The class given is ADME, tissue-based. The note with it: in vivo, 0.38 µM. Summed up:
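Eight-week-old BL/6J mice got one i.p. dose of 380 nmol in 50 μL DMSO and were sacrificed at 3 h, 1 day or 7 days. Both eyes were homogenized in acetonitrile, and the extract was dried and reconstituted in 50% methanol/water. Analysis was by C18 LC-MS/MS with ESI and a formic acid/acetonitrile gradient.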
With `CCCC(CCC)COc1cc([C@H](O)CCN)ccc1F`, the Drug uptake entry is on record as “Not Active”.
Regarding `NCCC(O)c1cccc(OCC2CCC(F)(F)CC2)c1` (centres undefined), the Drug uptake is recorded as 176 pmol.
Still for that read-out and setting: for `NCCC(O)c1ccc(F)c(OCC2CCCCC2)c1` (centres undefined) the value was “Not Active”.

Tested on in a further data set: not listed separately
Put plainly: Drug distribution in wild type BL/6J mouse eyes measured at 380 nM, IP administered single dose per eye after 7 days by LC-MS/MS electrospray ionization fragmentation spectra method. In kind it is ADME, tissue-based. The note with it: in vivo, 168 h, 0.38 µM, time 7 day. Summed up:
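Eight-week-old BL/6J mice got one i.p. dose of 380 nmol in 50 μL DMSO and were sacrificed at 3 h, 1 day or 7 days. Both eyes were homogenized in acetonitrile, and the extract was dried and reconstituted in 50% methanol/water. Analysis was by C18 LC-MS/MS with ESI and a formic acid/acetonitrile gradient. The transition monitored was water loss (−18 Da), or −47 Da for one analog.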
Turning to `NCCC(O)c1cccc(OCC2CCC(F)(F)CC2)c1` (centres undefined), the Drug uptake stood at 21 pmol.

For the origin of these results see ChEMBL document CHEMBL5032497, “Rational Alteration of Pharmacokinetics of Chiral Fluorinated and Deuterated Derivatives of Emixustat for Retinal Therapy” (J Med Chem, 2021).
